Tests used:
[1] = species on record: Rattus norvegicus; test: In vitro inhibition of norepinephrine uptake in rat brain synaptosomes using [3H]NE; assay type: functional, organism-based
[2] = species on record: Rattus norvegicus; test: cells; assay type: functional, organism-based, Synaptosomes; conditions: Brain, 3 h
[3] = species on record: Mus musculus; test: Anti-tetrabenazine (TBZ) activity, ability to prevent TBZ-induced ptosis in mice; assay type: functional
How it was run: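 Mice; compound given by an unstated route some hours before tetrabenazine (the time is truncated). Five animals per dose, with at least three to five doses. Ptosis scored 75-120 min after tetrabenazine injection on the Rubin scale (eyes closed = 100).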

SMILES | IC50 [1] [µM] | IC50 [2] [µM] | ED50 [3] [mg/kg]
Cc1cc2c(s1)CN(C)CC2c1ccc(Br)cc1.Cl (configuration not stated) | 0.5 | 0.54 | 2.6
CN(C)CCCN1c2ccccc2CCc2ccccc21 [IMIPRAMINE] | 5 | 0.23 | 2.3
CCCc1cc2c(s1)CN(C)CC2c1ccc(F)cc1.Cl (configuration not stated) | 1.1 | 0.78 | 13
CCc1cc2c(s1)CN(CC)CC2c1ccc(C)cc1.Cl (configuration not stated) | 0.27 | 1.8 | > 40
Cc1cc2c(s1)CN(C)CC2c1ccc(O)cc1.Cl (configuration not stated) | 0.25 | 0.46 | 10
Cc1ccc(C2CN(C)Cc3sc(Br)cc32)cc1.Cl (configuration not stated) | 0.64 | 9 | 7.4
Oc1cccc(C2CNCc3sc(Cl)cc32)c1 (configuration not stated) | 3.2 | > 10 | > 40
CN1Cc2sc(Cl)cc2C(c2ccc(Cl)cc2)C1.Cl (configuration not stated) | 1.6 | 5.4 | 2.2
CN1Cc2sc(Cl)cc2C(c2ccccc2)C1.Cl (configuration not stated) | 1.4 | > 10 | > 40
Cc1cc2c(s1)CN(C)CC2c1cccc(C(F)(F)F)c1.Cl (configuration not stated) | 3.4 | > 10 | > 40
Cc1cc2c(s1)CNCC2c1ccc(Br)cc1.Cl (configuration not stated) | 0.76 | 1.8 | > 40
Cc1cc2c(s1)CN(C)CC2c1ccc(Cl)cc1.Cl (configuration not stated) | 0.19 | 3.55 | > 40
Cc1cc2c(s1)CN(C)CC2c1ccc(C(F)(F)F)cc1.Cl (configuration not stated) | 7.8 | 2.05 | > 40
CN1Cc2sc(C(C)(C)C)cc2C(c2ccc(Br)cc2)C1.Cl (configuration not stated) | 1.74 | 5.7 | 7
Cl.Clc1cc2c(s1)CNCC2c1ccc(Br)cc1 (configuration not stated) | 3.6 | > 10 | > 40
Cc1cc2c(s1)CN(C)CC2(C)c1ccc(Br)cc1 (configuration not stated) | 3.4 | 3.1 | 40
CN1Cc2sc([N+](=O)[O-])cc2C(c2ccc(Cl)cc2)C1 (configuration not stated) | 0.8 | 3.35 | > 40
CN1Cc2c(N)cccc2C(c2ccccc2)C1 (configuration not stated) [NOMIFENSINE] |  |  | 1.7
Cc1ccc(C2CN(C)Cc3sc(CO)cc32)cc1.Cl (configuration not stated) | 0.05 | 1.2 | 0.7
COCc1cc2c(s1)CN(C)CC2c1ccc(Br)cc1 (configuration not stated) | 0.37 | 0.2 | 1.7
COc1ccc(C2CN(C)Cc3sc(C)cc32)cc1.Cl (configuration not stated) | 0.4 | 0.5 | 7.1
CC(=O)Nc1cc2c(s1)CN(C)CC2c1ccc(Cl)cc1.Cl (configuration not stated) | 0.57 | 0.6 | 35
CCCCN1Cc2sccc2C(c2ccc(Cl)cc2)C1.Cl (configuration not stated) | > 10 | > 10 | > 40
Cc1cc2c(s1)CN(C)CC2c1ccccc1.Cl (configuration not stated) | 0.56 | 8 | 8.4

Now from value to compound, other results behind:

IC50 [1] [µM] | IC50 [2] [µM] | SMILES | ED50 [3] [mg/kg]
2.3 | > 10 | CN1Cc2sc(Br)cc2C(c2ccccc2)C1.Cl (configuration not stated) | 6
> 10 | 0.3 | COc1ccc(C2CN(C)Cc3sccc32)cc1OC.Cl (configuration not stated) | > 40
> 10 | > 10 | CCC1(c2ccc(Br)cc2)CN(C)Cc2sc(C)cc21 (configuration not stated) | > 40
> 10 | > 10 | Cc1cc2c(s1)CN(C)CC2c1c(Cl)cccc1Cl.Cl (configuration not stated) | > 40
0.13 | 0.09 | CN1Cc2sc(N)cc2C(c2ccc(Br)cc2)C1 (configuration not stated) | 7.4
3 | > 10 | Cl.c1ccc(C2CNCc3sccc32)cc1 (configuration not stated) | > 40
1.6 | 4.1 | CN1Cc2sc(Br)cc2C(c2ccc(Br)cc2)C1 (configuration not stated) | 0.8
0.45 | 2.45 | CN1Cc2sc([N+](=O)[O-])cc2C(c2ccc(Br)cc2)C1.Cl (configuration not stated) | 3.6
> 10 | 3 | CN1Cc2sccc2C(c2ccc(Cl)cc2Cl)C1.Cl (configuration not stated) | > 40
1 | 3.5 | CN1Cc2sc(Cl)cc2C(c2ccc(Br)cc2)C1.Cl (configuration not stated) | 6.5
7.8 | > 10 | Cc1sc2c(c1Br)C(c1ccc(Br)cc1)CN(C)C2.Cl (configuration not stated) | > 40
0.18 | 0.21 | CN1Cc2sc(N)cc2C(c2ccc(Cl)cc2)C1 (configuration not stated) | > 40
0.99 | 0.86 | CCCc1cc2c(s1)CN(C)CC2c1ccc(Br)cc1.Cl (configuration not stated) | 40
0.9 | > 10 | Cc1ccc(C2CN(C)Cc3sc(Cl)cc32)cc1.Cl (configuration not stated) | 5.9
